Experimental data from ChEMBL document CHEMBL1124676, “Hypoxia-selective antitumor agents. 2. Electronic effects of 4-substituents on the mechanisms of cytotoxicity and metabolic stability of nitracrine derivatives” (J Med Chem, 1989).

Columns and labels:
UV4 [1] = assay: Inhibitory ativity to reduce cell density by 50% of repair deffective mutant UV-4 cells in 96-well cultures under aerobic conditions; type: functional, cell-based; details: Cricetulus griseus
Outline: (§1)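 Microassay: 200 AA8 or 300 UV-4 viable cells/well plus 5000 irradiated (35 Gy) AA8 feeder cells. Serial 2-fold drug dilutions added after 24 h. Plates held 18 h at 37 °C in chambers flushed with 5% CO2 in air or in N2 (with 1% H2, Pd catalyst). Then washed, grown 72-78 h, stained with methylene blue, A620−A405. IC50 vs 50% of control; three independent experiments.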

CHO-AA8 [2] = assay: Inhibitory activity to reduce cell density by 50% of AA8 cells under aerobic conditions; type: functional, cell-based; details: Cricetulus griseus; outline: as §1
CHO-AA8 [3] = assay: (§2) Extrapolated fraction of biological activity remaining at time zero of stirred aerobic AA8 suspension cultures; type: functional, Cricetulus griseus
Outline: (§3)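 Plateau-phase AA8 cells, 10^6 cells/mL, stirred suspension under 5% CO2 in air or N2. Supernatants sampled over time (spun 1300g × 1 min) and dilutions assayed against log-phase UV-4 (seeded 3 × 10^3 cells/mL, 24 h earlier), 4-day continuous exposure, methylene blue staining. Activity remaining = IC50 at time zero / apparent IC50; half-life and zero-time intercept from log-linear regression.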

[4] = Half life of extracellular bioactivity assessed by bioassay of culture supernatant against aerobic UV-4 cells; No statistically significant trend with time; type: ADME, cell-based, Cricetulus griseus; details: chinese hamster, uv4; outline: as §3
[5] = Ratio of growth inhibition of compound to reduce cell density by 50% of repair deffective mutant UV-4 cells in 96-well cultures under aerobic and hypoxic conditions (air/N2); type: functional; outline: as §1
[6] = Half life of extracellular bioactivity assessed by bioassay of culture supernatant against hypoxic UV-4 cells; type: ADME, cell-based, Cricetulus griseus, UV4; details: chinese hamster, hypoxic UV-4 cell cultures (culture supernatant); outline: as §3
[7] = Ratio of growth inhibition of compound to reduce cell density by 50% of AA8 cells under aerobic and hypoxic conditions (air/N2); type: functional, CHO-AA8; outline: as §1
[8] = Total compound concentration in AA8 suspension cultures at zero time; type: ADME; details: hamster
[9] = Ratio for hypoxic AA8/ hypoxic UV-4, expressed as hypersensitivity factor under hypoxic conditions; type: functional; outline: as §1
UV4 [10] = assay: Inhibitory concentration required to reduce cell density in UV-4 cells to 50% of controls (cells were exposed to compound for 4 days continuously); type: functional, cell-based; details: Cricetulus griseus, UV4, 96 h
Outline: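 UV-4 cells seeded at 3 × 10^3 cells/mL about 24 h before drug, exposed continuously for 4 days, then methylene blue staining. IC50 = concentration reducing absorbance to 50% of controls; six determinations.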

[11] = Ratio for […], expressed as hypersensitivity factor under aerobic conditions; type: functional; outline: as §1
[12] = Extrapolated fraction of biological activity remaining at time zero of hypoxic AA8 suspension cultures; type: ADME; details: hamster; outline: as §3
[13] = Hypersensitivity factor (HF) of IC50 (AA8) / IC50 (EM-9) of compound for repair deffective mutants; type: functional
Outline: (§4)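 Miniassay: AA8, UV-4, UV-5 or EM-9 cells were seeded at 2 × 10^4 cells/mL in 24-well dishes. After 24 h, five 2-fold serial concentrations were added in duplicate and held 4 h at 37 °C. Cells were washed, grown 30 h more, trypsinized and counted electronically. IC50 is 50% of mean control cell density. HF = IC50(AA8)/IC50(mutant), mean ± SE of 2–4 experiments.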

[14] = Hypersensitivity factor (HF) of IC50 (AA8) / IC50 (UV-5) of compound for repair deffective mutants; type: functional; outline: as §4
[15] = Hypersensitivity factor (HF) of IC50 (AA8) / IC50 (UV-4) of compound for repair deffective mutants; type: functional; outline: as §4
[16] = as §2; type: ADME; details: hamster; outline: as §3
[17] = Half life of extracellular bioactivity assessed by bioassay of culture supernatant against aerobic UV-4 cells; type: ADME, cell-based, Cricetulus griseus, UV4; details: chinese hamster, aerobic UV-4 cell cultures (culture supernatant); outline: as §3

Row | SMILES | IC50 (UV4 [1]) [nM] | IC50 (CHO-AA8 [2]) [nM] | A0 (CHO-AA8 [3]) | T1/2 [4] | Ratio [5] | half-life [6] [h] | Ratio [7] | CO [8] [mM] | Ratio [9] | IC50 (UV4 [10]) [nM] | Ratio [11] | A0 [12] | Ratio [13] | Ratio [14] | Ratio [15] | A0 [16] | half-life [17] [h]
1 | CN(C)CCCNc1c2ccccc2nc2c(N(CCO)CCO)ccc([N+](=O)[O-])c12 | 19400 | 62000 |  |  |  |  |  |  |  |  |  |  |  |  |  |  | 
2 | COC(=O)c1ccc([N+](=O)[O-])c2c(NCCCN(C)C)c3ccccc3nc12 | 1950 | 2900 | 0.47 | Not Active | 1.2 | 3.9 | 1.2 | 0.01 | 1.5 | 590 | 1.5 | 0.45 |  |  |  |  | 
3 | CO[C@@]12[C@H](COC(N)=O)C3=C(C(=O)C(C)=C(N)C3=O)N1C[C@@H]1N[C@@H]12 |  |  |  |  |  |  |  |  |  |  |  |  | 0.78 | 2.35 | 86 |  | 
4 | COc1ccc([N+](=O)[O-])c2c(NCCCN(C)C)c3ccccc3nc12 | 63 | 616 |  |  | 4.2 | 5.2 | 5.3 | 3 |  | 14.5 | 7.8 | 0.78 |  |  |  | 0.76 | 14
5 | CC(=O)OCCN(CCOC(C)=O)c1ccc([N+](=O)[O-])c2c(NCCCN(C)C)c3ccccc3nc12 | 11600 | 43000 |  |  | 4.8 | 8.4 | 4.5 |  |  | 3450 | 4.8 | 1.03 |  |  |  | 1.11 | 18
6 | CN(C)CCCNc1c2ccccc2nc2cccc([N+](=O)[O-])c12 [NITRACRINE] | 2 | 26.3 |  |  | 3.8 | 0.84 |  | 0.04 |  | 0.66 | 14.9 | 0.98 | 1.8 | 8 | 12.8 | 0.86 | 7.3
7 | CN(C)CCCNc1c2ccccc2nc2c(N(C)C)ccc([N+](=O)[O-])c12 | 6200 | 18900 |  |  | 2.3 | 2.3 | 3.3 |  |  | 410 | 2.1 | 0.68 |  |  |  | 0.78 | 4.8
8 | CCOS(C)(=O)=O [METHANESULFONIC ACID ETHYL ESTER] |  |  |  |  |  |  |  |  |  |  |  |  | 6.3 | 1.2 | 1.3 |  | 
9 | O=C(O)CCCc1ccc(N(CCCl)CCCl)cc1 |  |  |  |  |  |  |  |  |  |  |  |  | 0.69 | 1.4 | 43 |  | 
10 | COc1cc(NS(C)(=O)=O)ccc1Nc1c2ccccc2nc2ccccc12 |  |  |  |  |  |  |  |  |  |  |  |  | 0.68 | 0.9 | 0.9 |  | 
11 | CN(C)CCCNc1c2ccccc2nc2c(F)ccc([N+](=O)[O-])c12 | 12 | 250 |  |  | 1.4 | 0.77 | 1.3 | 0.1 |  | 2 | 21 | 0.84 |  |  |  | 0.64 | 0.91
12 | O=[N+]([O-])c1cc[n+]([O-])c2ccccc12 [4-NITROQUINOLINE-1-OXIDE] |  |  |  |  |  |  |  |  |  |  |  |  | 0.8 | 16 | 17 |  | 
13 | CN(C)CCCNc1c2ccccc2nc2c(Cl)ccc([N+](=O)[O-])c12 | 3.3 | 33 |  |  | 4.9 | 0.68 | 3.7 | 0.04 |  | 0.62 | 13 | 0.56 |  |  |  | 0.79 | 4.3
14 | CN(C)CCCNc1c2ccccc2nc2ccccc12 |  |  |  |  |  |  |  |  |  |  |  |  | 0.78 | 0.87 | 1.03 |  | 
15 | Cc1ccc([N+](=O)[O-])c2c(NCCCN(C)C)c3ccccc3nc12 | 8 | 76 |  | Not Active | 4.6 | 0.99 | 5 | 0.2 |  | 1.65 | 9 | 1.12 |  |  |  | 0.65 | 
